Measurements from ChEMBL document CHEMBL1944603, “An efficient synthesis of highly functionalized novel chromeno[4,3-b]pyrroles and indolizino[6,7-b]indoles as potent antimicrobial and antioxidant agents” (2012).
Values after ≈ are worked out from the molar mass of the structure shown.

Tests used:
Type in all cases: functional
[1] = system: Radical scavenging activity; test: Antioxidant activity assessed as DPPH free radical scavenging activity at 1000 ug by spectrophotometer
In short: (§1)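 DPPH radical scavenging measured spectrophotometrically by Blois's method at 50, 500 and 1000 µg. Absorbance read at 517 nm. Percent scavenging is the absorbance decrease at 517 nm relative to the absorbance of DPPH solution without test compound. L-ascorbic acid as standard.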

[2] = system: Fusarium oxysporum; test: Antifungal activity against Fusarium oxysporum
In short: (§2)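 Agar diffusion assay in duplicate against the plant fungal pathogens; read-out as minimum inhibitory concentration (MIC); carbendazim as reference control.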

[3] = system: Klebsiella pneumoniae; test: Antimicrobial activity against Klebsiella pneumoniae at 50 ug/ml by agar diffusion assay
In short: (§3)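 Agar diffusion assay in duplicate against the human bacterial pathogens; tetracycline as reference control.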

[4] = system: Klebsiella pneumoniae; test: Antimicrobial activity against Klebsiella pneumoniae at 25 ug/ml by agar diffusion assay; in short: as §3
[5] = system: Klebsiella pneumoniae; test: Antimicrobial activity against Klebsiella pneumoniae at 75 ug/ml by agar diffusion assay; in short: as §3
[6] = system: Bacillus subtilis; test: Antimicrobial activity against Bacillus subtilis at 25 ug/ml by agar diffusion assay; in short: as §3
[7] = system: Bacillus subtilis; test: Antimicrobial activity against Bacillus subtilis at 50 ug/ml by agar diffusion assay; in short: as §3
[8] = system: Pseudomonas aeruginosa; test: Antimicrobial activity against Pseudomonas aeruginosa at 100 ug/ml by agar diffusion assay; in short: as §3
[9] = system: Radical scavenging activity; test: Antioxidant activity assessed as DPPH free radical scavenging activity at 50 ug by spectrophotometer; in short: as §1
[10] = system: Staphylococcus aureus; test: Antimicrobial activity against Staphylococcus aureus at 50 ug/ml by agar diffusion assay; in short: as §3
[11] = system: Staphylococcus aureus; test: Antimicrobial activity against Staphylococcus aureus at 100 ug/ml by agar diffusion assay; in short: as §3
[12] = system: Klebsiella pneumoniae; test: Antimicrobial activity against Klebsiella pneumoniae at 100 ug/ml by agar diffusion assay; in short: as §3
[13] = system: Pseudomonas aeruginosa; test: Antimicrobial activity against Pseudomonas aeruginosa at 25 ug/ml by agar diffusion assay; in short: as §3
[14] = system: Pseudomonas aeruginosa; test: Antimicrobial activity against Pseudomonas aeruginosa at 50 ug/ml by agar diffusion assay; in short: as §3
[15] = system: Bacillus subtilis; test: Antimicrobial activity against Bacillus subtilis at 75 ug/ml by agar diffusion assay; in short: as §3
[16] = system: Radical scavenging activity; test: Antioxidant activity assessed as DPPH free radical scavenging activity at 500 ug by spectrophotometer; in short: as §1
[17] = system: Staphylococcus aureus; test: Antimicrobial activity against Staphylococcus aureus at 75 ug/ml by agar diffusion assay; in short: as §3
[18] = system: Pseudomonas aeruginosa; test: Antimicrobial activity against Pseudomonas aeruginosa at 75 ug/ml by agar diffusion assay; in short: as §3
[19] = system: Bacillus subtilis; test: Antimicrobial activity against Bacillus subtilis at 100 ug/ml by agar diffusion assay; in short: as §3
[20] = system: Staphylococcus aureus; test: Antimicrobial activity against Staphylococcus aureus at 25 ug/ml by agar diffusion assay; in short: as §3
[21] = system: Macrophomina phaseolina; test: Antifungal activity against Macrophomina phaseolina; in short: as §2

Which Activity [1] does the source give for `COC(=O)[C@]12Cc3c([nH]c4ccccc34)[C@@H](c3ccc(Cl)cc3)N1[C@@H]1c3c(ccc4ccccc34)OC[C@@H]1C2` here?
Its Activity is 75%.

And the MIC [2]?
The MIC was 90 µg/mL (≈ 168 µM).

And the inhibition zone (IZ) [3]?
Its inhibition zone (IZ) is 15 mm.

What about the inhibition zone (IZ) [4] of the same compound?
Its inhibition zone (IZ) is 11 mm.

And the inhibition zone (IZ) [5]?
The inhibition zone (IZ) was 22 mm.

And the inhibition zone (IZ) [6]?
The inhibition zone (IZ) was 12 mm.

What about the inhibition zone (IZ) [7] of the same compound?
Its inhibition zone (IZ) is 18 mm.

And the inhibition zone (IZ) [8]?
The inhibition zone (IZ) was 26 mm.

What about the Activity [9] of the same compound?
Its Activity is 26%.

And the inhibition zone (IZ) [10]?
The inhibition zone (IZ) was 17 mm.

And the inhibition zone (IZ) [11]?
The inhibition zone (IZ) was 28 mm.

What about the inhibition zone (IZ) [12] of the same compound?
Its inhibition zone (IZ) is 25 mm.

And the inhibition zone (IZ) [13]?
Its inhibition zone (IZ) is 12 mm.

And the inhibition zone (IZ) [14]?
Its inhibition zone (IZ) is 16 mm.

And the inhibition zone (IZ) [15]?
Its inhibition zone (IZ) is 21 mm.

What about the Activity [16] of the same compound?
The Activity was 44%.

And the inhibition zone (IZ) [17]?
The inhibition zone (IZ) was 20 mm.

What about the inhibition zone (IZ) [18] of the same compound?
Its inhibition zone (IZ) is 20 mm.

And the inhibition zone (IZ) [19]?
The inhibition zone (IZ) was 26 mm.

And the inhibition zone (IZ) [20]?
Its inhibition zone (IZ) is 14 mm.

What about the MIC [21] of the same compound?
Its MIC is 105 µg/mL (≈ 196 µM).

For `COC(=O)[C@]12Cc3c([nH]c4ccccc34)[C@@H](c3ccc(Cl)cc3)N1[C@@H]1c3ccccc3OC[C@@H]1C2`, which Activity [1] is on record?
Its Activity is 68%.

And the MIC [2]?
The MIC was 70 µg/mL (≈ 144 µM).

What about the inhibition zone (IZ) [3] of the same compound?
The inhibition zone (IZ) was 20 mm.

And the inhibition zone (IZ) [4]?
Its inhibition zone (IZ) is 16 mm.

What about the inhibition zone (IZ) [5] of the same compound?
Its inhibition zone (IZ) is 25 mm.

And the inhibition zone (IZ) [6]?
Its inhibition zone (IZ) is 13.5 mm.

What about the inhibition zone (IZ) [7] of the same compound?
The inhibition zone (IZ) was 21 mm.

And the inhibition zone (IZ) [8]?
Its inhibition zone (IZ) is 36 mm.

What about the Activity [9] of the same compound?
The Activity was 21%.

What about the inhibition zone (IZ) [10] of the same compound?
Its inhibition zone (IZ) is 21 mm.

And the inhibition zone (IZ) [11]?
Its inhibition zone (IZ) is 29 mm.

And the inhibition zone (IZ) [12]?
The inhibition zone (IZ) was 30 mm.

What about the inhibition zone (IZ) [13] of the same compound?
Its inhibition zone (IZ) is 16 mm.

And the inhibition zone (IZ) [14]?
The inhibition zone (IZ) was 22 mm.

What about the inhibition zone (IZ) [15] of the same compound?
The inhibition zone (IZ) was 26 mm.

And the Activity [16]?
Its Activity is 43%.

What about the inhibition zone (IZ) [17] of the same compound?
Its inhibition zone (IZ) is 24 mm.

What about the inhibition zone (IZ) [18] of the same compound?
The inhibition zone (IZ) was 25 mm.

And the inhibition zone (IZ) [19]?
The inhibition zone (IZ) was 36 mm.

And the inhibition zone (IZ) [20]?
Its inhibition zone (IZ) is 20 mm.

And the MIC [21]?
Its MIC is 20 µg/mL (≈ 41.2 µM).
